Experiments:
Cavia porcellus = species: Cavia porcellus; assay: Compound was tested for the displacement of [3H]mepyramine from Histamine H1 receptor by competition binding assay.
Outline: (§1)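 Membranes from guinea pig brain minus cerebellum (P2 fraction, pre-incubated 15 min at 25 °C, stored at –80 °C). Competition with 2 nM [3H]mepyramine in 50 mM Na+K+-phosphate pH 7.4, 1 h at 30 °C, triplicate tubes. Nonspecific binding defined with 20.0 μM triprolidine. Bound ligand collected on GF/B glass fibre filters, rinsed three times with cold buffer and counted by liquid scintillation.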

[1] = molecular target: Histamine H1 receptor (Cavia porcellus) (UniProt P31389); assay: Compound was tested for the displacement of [3H]mepyramine from Histamine H1 receptor by competition binding assay; outline: as §1
Sequence of Histamine H1 receptor (Cavia porcellus) (P31389 whole entry): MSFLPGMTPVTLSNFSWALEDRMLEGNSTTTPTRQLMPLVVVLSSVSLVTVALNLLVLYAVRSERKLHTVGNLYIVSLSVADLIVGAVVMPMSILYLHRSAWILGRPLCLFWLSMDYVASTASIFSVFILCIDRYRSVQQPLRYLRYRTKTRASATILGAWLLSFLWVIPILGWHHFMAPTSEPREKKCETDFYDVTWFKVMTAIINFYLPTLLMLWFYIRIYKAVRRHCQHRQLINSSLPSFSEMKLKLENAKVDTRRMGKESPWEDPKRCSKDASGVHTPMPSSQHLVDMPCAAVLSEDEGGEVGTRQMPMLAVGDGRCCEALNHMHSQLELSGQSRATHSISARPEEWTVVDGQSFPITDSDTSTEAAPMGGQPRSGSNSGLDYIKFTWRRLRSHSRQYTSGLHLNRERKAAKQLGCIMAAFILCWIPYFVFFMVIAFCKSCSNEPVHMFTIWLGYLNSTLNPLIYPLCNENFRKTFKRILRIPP

Compound	K0.5 (Cavia porcellus)	K0.5 [1]
CN(C)c1ccc2c3c(cccc13)-c1ccccc1-2	4000 nM	–
CNC1Cc2ccccc2C(c2ccccc2)C1 (configuration not stated)	64 nM	–
CN(C)C1Cc2ccccc2C(C)(c2ccccc2)C1 (stereo in doubt; 15)	4.4 nM	–
CN(C)C1Cc2ccccc2C(c2ccccc2)C1 (stereo in doubt; 1c)	2.45 nM	–
CN(C)C1Cc2cc(Cl)c(O)cc2C(c2ccccc2)C1 (stereo in doubt; 2)	–	1.47 nM
CN(C)C1CCc2ccccc2C1c1ccccc1 (stereo in doubt; 8)	> 2000 nM	–
CN(C)C1Cc2ccccc2C(c2ccccc2)C1 (stereo in doubt; 1b)	19.1 nM	–
CC(C)(C)[C@]1(O)CCN2C[C@H]3c4ccccc4CCc4cccc(c43)[C@@H]2C1	405 nM	–
CN(C)C1Cc2cc(O)c(O)cc2C(c2ccccc2)C1 (stereo in doubt; 12)	69 nM	–
CN(C)CC/C=C1/c2ccccc2COc2ccccc21	–	0.16 nM
CN1[C@@H]2CC[C@H]1C[C@@H](OC(=O)C(CO)c1ccccc1)C2 (some centres not stated)	580 nM	–
Cc1ccc(/C(=C\CN2CCCC2)c2ccccn2)cc1	–	0.46 nM
OC(CCCN1CCN(c2ncc(F)cn2)CC1)c1ccc(F)cc1 (configuration not stated)	–	548 nM
C=CCN1CC[C@@]2(C)c3cc(O)ccc3C[C@H]1[C@H]2C	2000 nM	–
CN(C)C1Cc2ccccc2C(c2ccccc2)C1 (stereo in doubt; 1d)	111 nM	–
CN(C)CC[C@@H](c1ccc(Cl)cc1)c1ccccn1	–	1.16 nM

Compound	K0.5 (Cavia porcellus)	K0.5 [1]
CN(C)CCOC(c1ccccc1)c1ccccc1	–	6.1 nM
CN(C)CC[C@H](c1ccc(Cl)cc1)c1ccccn1	–	61.6 nM
CN(C)C1Cc2cc(O)c(O)cc2C(c2ccccc2)C1 (stereo in doubt; 13)	11.8 nM	–
CN(C)C1Cc2ccccc2C(c2ccccc2Cl)C1 (configuration not stated)	42.7 nM	–
CN(C)C1Cc2ccccc2C(c2ccccc2)C1 (stereo in doubt; 1a)	1.07 nM	–
C[N+](C)(C)C1Cc2ccccc2C(c2ccccc2)C1 (stereo in doubt; 25)	107 nM	–
CN(C)C1Cc2ccccc2C(c2ccc(F)cc2)C1 (configuration not stated)	2.3 nM	–
CCN(CC)C1Cc2ccccc2C(c2ccccc2)C1 (configuration not stated)	13.3 nM	–
CN(C)C1CCc2ccccc2C1 (configuration not stated)	75 nM	–
Nc1ccc2c3c(cccc13)-c1ccccc1-2	4000 nM	–
CN(C)C1Cc2ccccc2C(c2ccc(Cl)cc2)C1 (configuration not stated)	4.4 nM	–
CN(C)C1Cc2ccccc2C(C)(c2ccccc2)C1 (stereo in doubt; 14)	40 nM	–
CN(C)C1CCc2ccccc2C(c2ccccc2)C1 (stereo in doubt; 10)	217 nM	–
Cc1ccc(C2CC(N(C)C)Cc3ccccc32)cc1 (configuration not stated)	5 nM	–
Cc1ccccc1C1CC(N(C)C)Cc2ccccc21 (configuration not stated)	12.7 nM	–
C[N+](C)(C)C1Cc2ccccc2C(c2ccccc2)C1 (stereo in doubt; 3)	120 nM	–
